Where two headings read alike, the source gives them in different places. One block for each compound: values may come before it.
What was measured:
human recombinant CYP1A1 = target: T1, human recombinant CYP1A1 (Homo sapiens, UniProt P04798); experiment: EROD activity of microsomes containing human recombinant CYP1A1; format: biochemical
T1 sequence (P04798 1-512): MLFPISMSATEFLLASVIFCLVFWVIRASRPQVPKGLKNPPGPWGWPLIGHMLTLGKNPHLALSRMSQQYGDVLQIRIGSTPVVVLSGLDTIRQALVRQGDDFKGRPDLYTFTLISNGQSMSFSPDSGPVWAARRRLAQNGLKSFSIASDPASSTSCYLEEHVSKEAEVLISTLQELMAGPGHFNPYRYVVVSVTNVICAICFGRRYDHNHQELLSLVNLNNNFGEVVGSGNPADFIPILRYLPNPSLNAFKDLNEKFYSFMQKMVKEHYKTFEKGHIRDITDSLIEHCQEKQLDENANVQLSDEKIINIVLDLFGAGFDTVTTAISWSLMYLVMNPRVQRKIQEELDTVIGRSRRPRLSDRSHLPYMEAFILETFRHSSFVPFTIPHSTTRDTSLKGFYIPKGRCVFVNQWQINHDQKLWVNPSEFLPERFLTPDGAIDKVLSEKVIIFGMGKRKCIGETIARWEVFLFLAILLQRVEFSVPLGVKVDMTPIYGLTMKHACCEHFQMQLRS
Procedure, shortened: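 Microsomes containing recombinant human CYP1A1 (2.5 nM) with NADPH-P450 reductase were pre-incubated 5 min with test compound (0.00064–20 μM) or DMSO (final <0.5%). 7-Ethoxyresorufin (0.5 μM) and NADPH (0.4 mM) were then added. Resorufin formation was followed kinetically at 535/590 nm, every 2 s, in triplicate. DMSO control was set as 100% and the no-NADPH reaction as 0%; IC50 was fitted by nonlinear regression.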

[1] = test system: CYP1-dependent EROD activity in HaCaT cells; experiment: Cellular CYP1-dependent EROD activity in HaCaT cells, single exposure; format: cell-based, human; conditions: HaCaT cells, 0.1, 1.0 or 10 μM, 3-48 h
Procedure, shortened: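 Confluent HaCaT cells were exposed to 0.1, 1.0 or 10 μM test compound, B[a]P or DMSO for 3, 6, 24 and 48 h. Medium was removed and cells rinsed with PBS, then incubated 20 min at 37 °C with 2 μM 7-ethoxyresorufin in 50 mM sodium phosphate, pH 8.0. The reaction was stopped with cold fluorescamine (0.15 mg/mL in acetonitrile). Resorufin was read at 535/590 nm in triplicate and normalized to protein (fluorescamine, 390/485 nm).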

[2] = test system: CYP1B1 mRNA in HaCaT cells; experiment: CYP1B1 gene expression by qRT-PCR in HaCaT cells, single exposure; format: cell-based, human; conditions: 6 h; for reduction of CYP1B1 mRNA levels compared to DMSO control: dose-dependent, 0.1-10 μM
Procedure, shortened: (§1)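 Confluent HaCaT cells (seeded 1 × 10^4/well, grown 3 d) were exposed in fresh DMEM to 0.1, 1.0 or 10 μM test compound or DMSO for 6 h. One-step SYBR Green RT-PCR used cell lysate directly with 200 nM primers. Cycling was 48 °C 30 min, 95 °C 10 min, then 40 × (95 °C 15 s, 60 °C 1 min), with melt curve. Expression is 2^–ΔΔCt normalized to B2M; three experiments in duplicate. Calls required p < 0.05 (two-way ANOVA, Bonferroni) and >2-fold versus DMSO; strong inducer was ≥20-fold.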

[3] = test system: CYP1A1 mRNA in HaCaT cells; experiment: CYP1A1 gene expression by qRT-PCR in HaCaT cells, single exposure; format: cell-based, human; conditions: 6 h; for reduction of CYP1A1 mRNA levels compared to DMSO control: dose-dependent, 0.1-10 μM
Procedure, shortened: as §1

[4] = test system: TCDD induced CYP1 mRNA (CYP1A1 and 1B1) in HaCaT cells; experiment: TCDD-induced CYP1 mRNA; format: cell-based, human; conditions: TCDD 5 nM + 0.1-10 μM oxy-PAH, 6 h
Procedure, shortened: (§2)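 Confluent HaCaT cells were exposed for 6 h to TCDD (5 nM) alone or with 0.1, 1.0 or 10 μM test compound. CYP1A1 and CYP1B1 mRNA were measured by one-step SYBR Green RT-PCR on cell lysate with 200 nM primers. Quantification used 2^–ΔΔCt with B2M as reference; three experiments in duplicate. Levels are % of TCDD-alone mRNA (100%). Strong inhibitor meant p < 0.05 at ≤1 μM; inhibitor meant p < 0.05 at 10 μM (two-way ANOVA, Bonferroni).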

[5] = test system: TCDD induced CYP1A1 mRNA in HaCaT cells; experiment: TCDD-induced CYP1A1 mRNA in HaCaT cells, co-exposure with oxy-PAH; format: cell-based, human; conditions: TCDD 5 nM + 1 μM oxy-PAH, 6 h
Procedure, shortened: as §2

[6] = test system: TCDD induced CYP1-dependent EROD activity in HaCaT cells; experiment: TCDD-induced cellular EROD activity in HaCaT cells, co-exposure with oxy-PAH; format: cell-based, human; conditions: TCDD 5 nM + 0.1-10 μM oxy-PAH, 6, 12, 24 h
Procedure, shortened: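 Confluent HaCaT cells were co-exposed to TCDD (5 nM) alone or with 0.1, 1.0 or 10 μM test compound for 6, 12 and 24 h. After a PBS rinse, cells were incubated 20 min at 37 °C with 2 μM 7-ethoxyresorufin in 50 mM sodium phosphate, pH 8.0, and stopped with cold fluorescamine. Resorufin (535/590 nm) was read in triplicate and normalized to fluorescamine protein signal. Activity is % of TCDD alone.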

[7] = test system: TCDD induced CYP1B1 mRNA in HaCaT cells; experiment: TCDD-induced CYP1B1 mRNA in HaCaT cells, co-exposure with oxy-PAH; format: cell-based, human; conditions: TCDD 5 nM + 1 μM oxy-PAH, 6 h
Procedure, shortened: as §2

HaCaT cells = experiment: Alamar Blue cell viability assay; format: cell-based, human; conditions: 10 μM, alone or with TCDD 5 nM, 24 h
Procedure, shortened: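 HaCaT keratinocytes were grown in DMEM with 10% FBS at 37 °C, 5% CO2, seeded at 1 × 10^4 cells/well and cultured 3 d to high confluency. Cells were exposed in fresh DMEM to test compound alone or with TCDD (5 nM), with 0.1–0.18% DMSO as solvent control. Afterwards, 10% AlamarBlue in DMEM was added for 1 h at 37 °C and fluorescence read at 560/590 nm. Viability is given as % of DMSO control, from three separate experiments.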

CYP1 = conditions: read-out: reported IC50 values, CYP1 inhibition; cited from earlier work
[8] = IC50, inhibition of CYP1A1-mediated EROD activity, human recombinant CYP1A1 2.5 nM, 7-ethoxyresorufin 0.5 μM, NADPH 0.4 mM, 5 min pre-incubation

Structure (SMILES): O=C1C(=O)c2cccc3cccc1c23 [1,2-ACNQ, acenaphthylene-1,2-quinone]
IC50 (human recombinant CYP1A1; [8]): > 10 µM

Structure (SMILES): O=C1C=CC(=O)c2c1ccc1c2ccc2ccccc21 [1,4-CHRQ, chrysene-1,4-quinone]
induction of cellular EROD activity (in words) [1]: did not induce EROD activity
increase of CYP1B1 mRNA levels compared to DMSO control ([2]; 0.1-10 μM oxy-PAH): ≤ 40 fold
increase of CYP1A1 mRNA levels compared to DMSO control ([3]; 0.1-10 μM oxy-PAH): up to 60 fold
effect on TCDD-induced CYP1A1 and 1B1 expression levels (in words) [4]: no effect at all
IC50 (human recombinant CYP1A1; [8]): 6.2 µM

IC50 (human recombinant CYP1A1; [8]): > 10 µM
Structure (SMILES): O=C1CCc2ccccc21 [1-INO, 1-Indanone]

IC50 (human recombinant CYP1A1; [8]): > 10 µM
Structure (SMILES): O=C1C=Cc2cccc3cccc1c23 [1H-PHO, 1H-phenalen-1-one]

reduction of TCDD-induced CYP1A1 mRNA levels [5]: around 50%
inhibition of TCDD-mediated EROD activity (in words) [6]: significant inhibition
reduction of TCDD-induced CYP1B1 mRNA levels [7]: around 50%
IC50 (human recombinant CYP1A1; [8]): 2.1 µM
Structure (SMILES): Cc1cc2c(cc1C)C(=O)c1ccccc1C2=O [2,3-DMAQ, 2,3-dimethylanthracene-9,10-quinone]
induction of cellular EROD activity (in words) [1]: significantly increased levels of enzyme activity compared to the DMSO control but lower than B[a]P

Structure (SMILES): Cc1ccc2c(c1)C(=O)c1ccccc1C2=O [2-MAQ, 2-methylanthracene-9,10-quinone]
induction of cellular EROD activity (in words) [1]: significantly increased levels of enzyme activity compared to the DMSO control but lower than B[a]P

reduction of CYP1B1 mRNA levels compared to DMSO control [2]: up to 15 fold
reduction of CYP1A1 mRNA levels compared to DMSO control [3]: up to 15 fold
IC50 (human recombinant CYP1A1; [8]): 0.32 µM
Structure (SMILES): O=c1c2cccc3ccc4cccc1c4c32 [4H-CPO, 4H-Cyclopenta[def]phenanthrene-4-one]
induction of cellular EROD activity (in words) [1]: significantly increased levels of enzyme activity compared to the DMSO control but lower than B[a]P

increase of CYP1B1 mRNA levels compared to DMSO control ([2]; 0.1-10 μM oxy-PAH): ≤ 40 fold
increase of CYP1A1 mRNA levels compared to DMSO control ([3]; 0.1-10 μM oxy-PAH): up to 60 fold
effect on TCDD-induced CYP1A1 and 1B1 expression levels (in words) [4]: no effect at all
inhibition of TCDD-mediated EROD activity (in words) [6]: significant inhibition
Structure (SMILES): O=C1c2ccccc2C(=O)c2cc3ccccc3cc21 [5,12-NQ, naphthacene-5,12-quinone]

reduction of CYP1B1 mRNA levels compared to DMSO control [2]: up to 15 fold
reduction of TCDD-induced CYP1A1 mRNA levels [5]: around 50%
reduction of CYP1A1 mRNA levels compared to DMSO control [3]: up to 15 fold
inhibition of TCDD-mediated EROD activity (in words) [6]: significant inhibition
reduction of TCDD-induced CYP1B1 mRNA levels [7]: around 50%
Structure (SMILES): O=C1c2cccc3ccc4ccc5cccc1c5c4c23 [6H-BPO, 6H-benzo[cd]pyren-6-one]
induction of cellular EROD activity (in words) [1]: significantly increased levels of enzyme activity compared to the DMSO control but lower than B[a]P
cytotoxicity (Alamar Blue viability, in words) (HaCaT cells): not associated with increased cytotoxicity

Structure (SMILES): O=C1c2ccccc2C(=O)c2c1ccc1ccccc21 [7,12-BAQ, benz[a]anthracene-7,12-quinone]
increase of CYP1B1 mRNA levels compared to DMSO control ([2]; 0.1-10 μM oxy-PAH): ≤ 40 fold
increase of CYP1A1 mRNA levels compared to DMSO control ([3]; 0.1-10 μM oxy-PAH): up to 60 fold
effect on TCDD-induced CYP1A1 and 1B1 expression levels (in words) [4]: no effect at all
inhibition of TCDD-mediated EROD activity (in words) [6]: most potent inhibitors
IC50 (human recombinant CYP1A1; [8]): 0.037 µM

Structure (SMILES): O=C1c2ccccc2-c2cccc3cccc1c23 [7H-BAO, 7H-benz[de]anthracene-7-one]
IC50 (human recombinant CYP1A1; [8]): 0.77 µM

Structure (SMILES): O=C1c2ccccc2C(=O)c2ccccc21 [9,10-AQ, anthracene-9,10-quinone]
reduction of CYP1B1 mRNA levels compared to DMSO control [2]: up to 15 fold
reduction of CYP1A1 mRNA levels compared to DMSO control [3]: up to 15 fold
inhibition of TCDD-mediated EROD activity (in words) [6]: significant inhibition
IC50 (human recombinant CYP1A1; [8]): > 10 µM

Structure (SMILES): O=C1C(=O)c2ccccc2-c2ccccc21 [9,10-PQ, phenanthrene-9,10-quinone]
cytotoxicity (Alamar Blue viability, in words) (HaCaT cells): increased cytotoxicity

IC50 (human recombinant CYP1A1; [8]): 3 µM
Structure (SMILES): O=C1c2ccccc2-c2ccccc21 [9-FLO, 9-fluorenone]

Structure (SMILES): O=C1c2ccccc2-c2ccc3ccccc3c21 [BFLO, benzo[a]fluorenone]
increase of CYP1B1 mRNA levels compared to DMSO control ([2]; 0.1-10 μM oxy-PAH): ≤ 40 fold
reduction of TCDD-induced CYP1A1 mRNA levels [5]: around 50%
increase of CYP1A1 mRNA levels compared to DMSO control ([3]; 0.1-10 μM oxy-PAH): up to 60 fold
inhibition of TCDD-mediated EROD activity (in words) [6]: most potent inhibitors
reduction of TCDD-induced CYP1B1 mRNA levels [7]: around 50%
IC50 (human recombinant CYP1A1; read-out: IC50, inhibition of CYP1A1-mediated EROD activity, human recombinant CYP1A1 2.5 nM, 7-ethoxyresorufin 0.5 μM, NADPH 0.4 mM, 5 min pre-incubation): 0.061 µM

Structure (SMILES): Clc1cc2c(cc1Cl)Oc1cc(Cl)c(Cl)cc1O2 [TCDD, 2,3,7,8-Tetrachlorodibenzo-p-dioxin, reference compound]
increase of CYP1B1 mRNA levels compared to DMSO control ([2]; TCDD alone 5 nM): 36 fold
increase of CYP1A1 mRNA levels compared to DMSO control ([3]; TCDD alone 5 nM): 138 fold

Structure (SMILES): c1ccc2cc3c(ccc4ccccc43)cc2c1 [benz[a]anthracene]
IC50 (CYP1): < 0.1 µM

Structure (SMILES): c1ccc2c(c1)ccc1nc3ccc4ccccc4c3cc12 [dibenz[a,j]acridine]
IC50 (CYP1): < 0.1 µM

Structure (SMILES): c1cc2ccc3cccc4ccc(c1)c2c34 [pyrene]
IC50 (CYP1): < 0.1 µM

Structure (SMILES): O=c1cc(-c2ccccc2)oc2c1ccc1ccccc12 [αNF, α-Naphthoflavone]
IC50 (CYP1): < 0.1 µM

From article PMC6062249 (Toxicology Research, 2016)
